ChEMBL document CHEMBL3751768, “Synthesis and anti-tuberculosis activity of glycitylamines” (2016)

test system: Mycobacterium tuberculosis; assay: Antitubercular activity against […] after 7 days by alamar blue assay; type: functional; conditions: 168 h
How it was run: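 M. bovis BCG stock, thawed with sonication/ice cycles, diluted to 8 × 10⁴ bacteria per mL in Tween albumin broth (Dubos/OADC). Compounds prepared in PBS (up to 5% DMSO) at double strength, filter-sterilised, serially diluted; tested in triplicate from […] start.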

| Structure (SMILES) | MIC |
| --- | --- |
| C[C@H](O)[C@H](O)[C@@H](O)[C@@H](O)CNC1CCCCCCC1 | > 500 µg/mL |
| C=C[C@@H](O)[C@@H](O)CNCCCCCCCC | 940 µM |
| C[C@H](O)[C@@H](O)[C@@H](O)[C@H](O)CNC1CCCCC1 | > 500 µg/mL |
| O=C1OC[C@H]2[C@@H](O)[C@@H](O)CN12 | > 3500 µM |
| C=C[C@@H](O)[C@H](O)CN | > 3500 µM |
| C=C[C@H](O)[C@@H](O)CNCCCCCCCC | 940 µM |
| OC[C@@H]1NC[C@H](O)[C@@H]1O | > 3500 µM |
| C=C[C@@H](O)[C@H](O)CNCc1ccccc1 | > 500 µg/mL |
| OC[C@@H](O)[C@H](O)[C@H](O)CNC1CCCCCCCCCCC1 | 160 µM |
| C=C[C@H](O)[C@@H](O)CN | > 3500 µM |
| C=C[C@@H](O)[C@@H](O)CNCc1ccccc1 | > 500 µg/mL |
| OC[C@@H]1NC[C@@H](O)[C@@H]1O | > 3500 µM |
| C=C[C@@H](O)[C@H](O)CNCCCCCCCCCCCCCCCC | 21 µM |
| OC[C@@H](O)[C@H](O)[C@H](O)CNC1CCCCCCC1 | > 500 µg/mL |
| C=C[C@@H](O)[C@H](O)CNC[C@@H](O)[C@H](O)C=C | 2000 µM |
| O=C1OC[C@H]2[C@@H](O)CCN12 | > 3500 µM |
| C=C[C@@H](O)[C@@H](O)CNC(c1ccccc1)c1ccccc1 | 1600 µM |
| C[C@H](O)[C@@H](O)[C@@H](O)[C@H](O)CNC1CCCCCCCCCCC1 | 680 µM |
| CC[C@@H](CO)NCCN[C@@H](CC)CO [ETHAMBUTOL] | 39 µM |
| C=C[C@@H](O)[C@H](O)CN(C)CCCCCCCCCCCCCCCC | 22 µM |
| OC[C@@H](O)[C@H](O)[C@H](O)CNC1CCCCC1 | > 500 µg/mL |

| Structure (SMILES) | MIC |
| --- | --- |
| CCCCCCCCCCCCCCCCN [HEXADECYLAMINE] | 130 µM |
| C=C[C@@H](O)[C@H](O)CNC(c1ccccc1)c1ccccc1 | 1600 µM |
| C=C[C@@H](O)[C@H](O)CNC12CC3CC(CC(C3)C1)C2 | > 500 µg/mL |
| OC[C@@H](O)[C@H](O)[C@H](O)CNC12CC3CC(CC(C3)C1)C2 | > 500 µg/mL |
| C=C[C@@H](O)[C@H](O)CNCCCCCCCCCCCCCC | 45 µM |
| C=C[C@@H](O)[C@@H](O)CN | > 3500 µM |
| NC(c1ccccc1)c1ccccc1 [AMINODIPHENYLMETHANE] | 1360 µM |
| O=C1OC[C@H]2[C@@H](O)[C@H](O)CN12 | > 3500 µM |
| O=C1OC[C@@H]2[C@H](O)[C@@H](O)CN12 | > 3500 µM |
| OC[C@@H]1NCC[C@@H]1O | > 3500 µM |
| C=C[C@@H](O)[C@H](O)CNC1CCCCCCCCCCC1 | 200 µM |
| NC1CCCCCCCCCCC1 | 680 µM |
| C[C@H](O)[C@@H](O)[C@@H](O)[C@H](O)CNC1CCCCCCC1 | > 500 µg/mL |
| C=C[C@@H](O)[C@H](O)CNCCCCCCCC | 680 µM |
| C=C[C@H](OC)[C@H](CNC(c1ccccc1)c1ccccc1)OC | 800 µM |
| C=C[C@H](O)[C@@H](O)CNC(c1ccccc1)c1ccccc1 | 440 µM |
| CCCCCCCCCCCCCCN [TETRADECYLAMINE] | 140 µM |
| C=C[C@@H](O)CCN | > 3500 µM |
| OC[C@H]1NC[C@H](O)[C@H]1O | > 3500 µM |
| C=C[C@@H](O)[C@H](O)CN(CCCC)CCCC | > 500 µg/mL |
| C=C[C@H](O)[C@@H](O)CNCc1ccccc1 | > 500 µg/mL |
